Results: ChEMBL document CHEMBL1159084, “Synthesis and structure-activity relationship of 1,2,4-triazole-containing diarylpyrazolyl carboxamide as CB1 cannabinoid receptor-ligand” (Bioorg Med Chem, 2010)

These compounds were tested against Cannabinoid receptor 1 (Rattus norvegicus, UniProt P20272) (assay: Displacement of [3H]CP-55940 from CB1 receptor in Sprague-Dawley rat cerebellar membrane).
Design: species or system Cerebellum
Method in brief: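 Membranes came from cerebella of male Sprague Dawley rats (200–300 g), homogenized in TME buffer (50 mM Tris–HCl, 1 mM EDTA, 3 mM MgCl2, pH 7.4) and spun at 48,000g for 30 min at 4 °C. They were incubated 1 h at 30 °C in TME with 0.5% fatty-acid-free BSA, then filtered on PEI-soaked GF/B, washed and counted by scintillation. IC50 values are from single determinations.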

Sequence of Cannabinoid receptor 1 (P20272 whole entry): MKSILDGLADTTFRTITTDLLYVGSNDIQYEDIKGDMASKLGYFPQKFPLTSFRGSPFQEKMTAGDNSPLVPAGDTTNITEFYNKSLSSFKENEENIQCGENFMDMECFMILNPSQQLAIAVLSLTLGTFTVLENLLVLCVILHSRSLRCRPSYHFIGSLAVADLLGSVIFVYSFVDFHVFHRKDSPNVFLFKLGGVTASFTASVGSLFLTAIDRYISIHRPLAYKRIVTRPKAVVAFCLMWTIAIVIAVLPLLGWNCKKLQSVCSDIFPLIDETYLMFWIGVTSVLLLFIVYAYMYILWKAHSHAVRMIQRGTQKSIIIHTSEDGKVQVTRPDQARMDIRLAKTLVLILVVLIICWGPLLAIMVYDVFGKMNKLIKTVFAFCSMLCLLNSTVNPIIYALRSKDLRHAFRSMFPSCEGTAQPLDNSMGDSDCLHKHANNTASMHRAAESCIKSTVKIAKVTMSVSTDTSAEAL

Point of comparison: `CCN1CCN(C(=O)c2nn(-c3ccc(Cl)cc3Cl)c(-c3ccc(Br)cc3)c2Cn2cncn2)CC1`, IC50 285 nM. Against it:
- O=C(c1nn(-c2ccc(Cl)cc2Cl)c(-c2ccc(Br)cc2)c1Cn1cncn1)N1CCN(c2cccc(Cl)c2Cl)CC1 — 50-fold lower, 5.74 nM
- O=C(NC1CCCC1)c1nn(-c2ccc(Cl)cc2Cl)c(-c2ccc(Cl)cc2)c1Cn1cncn1 — 41-fold lower, 6.9 nM
- O=C(NC1(c2ccc(Cl)cc2)CC1)c1nn(-c2ccc(Cl)cc2Cl)c(-c2ccc(Br)cc2)c1Cn1cncn1 — 100-fold lower, 2.8 nM
- CC(NC(=O)c1nn(-c2ccc(Cl)cc2Cl)c(-c2ccc(Cl)cc2)c1Cn1cncn1)c1ccc(Br)cc1 (stereo not given) — 110-fold lower, 2.6 nM
- C[C@H]1CCCC[C@@H]1NC(=O)c1nn(-c2ccc(Cl)cc2Cl)c(-c2ccc(Cl)cc2)c1Cn1cncn1 — 22-fold lower, 12.9 nM
- CCC(C)(C)NC(=O)c1nn(-c2ccc(Cl)cc2Cl)c(-c2ccc(Cl)cc2)c1Cn1cncn1 — 95-fold lower, 3.01 nM
- O=C(NC1(C(F)(F)F)CCC1)c1nn(-c2ccc(Cl)cc2Cl)c(-c2ccc(Cl)cc2)c1Cn1cncn1 — 61-fold lower, 4.67 nM
- CCC(C)(C)NC(=O)c1nn(-c2ccc(Cl)cc2Cl)c(-c2ccc(Br)cc2)c1Cn1cncn1 — 78-fold lower, 3.67 nM
- CC(NC(=O)c1nn(-c2ccc(Cl)cc2Cl)c(-c2ccc(Br)cc2)c1Cn1cncn1)c1ccc(Cl)cc1Cl (stereo not given) — 130-fold lower, 2.2 nM
- CC(C)(NC(=O)c1nn(-c2ccccc2Cl)c(-c2ccc(Cl)cc2)c1Cn1cncn1)c1ccc(Cl)cc1 — 37-fold lower, 7.7 nM
- CN1CCN(C(=O)c2nn(-c3ccc(Cl)cc3Cl)c(-c3ccc(Cl)cc3)c2Cn2cncn2)CC1 — 5-fold higher, 1420 nM
- O=C(NC1CCCCCC1)c1nn(-c2ccc(Cl)cc2Cl)c(-c2ccc(Cl)cc2)c1Cn1cncn1 — 25-fold lower, 11.2 nM
- O=C(c1nn(-c2ccc(Cl)cc2Cl)c(-c2ccc(Cl)cc2)c1Cn1cncn1)N1CCN(c2cccc(Cl)c2)CC1 — 39-fold lower, 7.33 nM
- O=C(NCC1CCCCC1)c1nn(-c2ccccc2Cl)c(-c2ccc(Cl)cc2)c1Cn1cncn1 — 23-fold lower, 12.2 nM
- CC(NC(=O)c1nn(-c2ccccc2Cl)c(-c2ccc(Cl)cc2)c1Cn1cncn1)C(C)(C)C (stereo not given) — 46-fold lower, 6.22 nM
- O=C(c1nn(-c2ccc(Cl)cc2Cl)c(-c2ccc(Br)cc2)c1Cn1cncn1)N1CCN(c2cccc(Cl)c2)CC1 — 39-fold lower, 7.22 nM
- C[C@H]1CC[C@@H](NC(=O)c2nn(-c3ccc(Cl)cc3Cl)c(-c3ccc(Cl)cc3)c2Cn2cncn2)CC1 — 17-fold lower, 17.1 nM
- O=C(NC1CCCCC1)c1nn(-c2ccc(Cl)cc2Cl)c(-c2ccc(Br)cc2)c1Cn1cncn1 — 65-fold lower, 4.38 nM
- O=C(c1nn(-c2ccc(Cl)cc2Cl)c(-c2ccc(Cl)cc2)c1Cn1cncn1)N1CCN(c2ccccc2)CC1 — 32-fold lower, 8.88 nM
- Cc1cccc(N2CCN(C(=O)c3nn(-c4ccc(Cl)cc4Cl)c(-c4ccc(Cl)cc4)c3Cn3cncn3)CC2)c1C — 25-fold lower, 11.5 nM
- O=C(c1nn(-c2ccc(Cl)cc2Cl)c(-c2ccc(Cl)cc2)c1Cn1cncn1)N1CCN(c2ncccn2)CC1 — 5.1-fold lower, 56 nM
- O=C(NC1(C(F)(F)F)CC1)c1nn(-c2ccccc2Cl)c(-c2ccc(Cl)cc2)c1Cn1cncn1 — 60-fold lower, 4.75 nM
- O=C(NCc1ccccc1)c1nn(-c2ccc(Cl)cc2Cl)c(-c2ccc(Br)cc2)c1Cn1cncn1 — 22-fold lower, 13 nM
- CC(C)(C)NC(=O)c1nn(-c2ccc(Cl)cc2Cl)c(-c2ccc(Cl)cc2)c1Cn1cncn1 — 58-fold lower, 4.9 nM
- O=C(NCc1ccccc1)c1nn(-c2ccccc2Cl)c(-c2ccc(Cl)cc2)c1Cn1cncn1 — 20-fold lower, 14.1 nM
- CC(C)(C)NC(=O)c1nn(-c2ccccc2Cl)c(-c2ccc(Br)cc2)c1Cn1cncn1 — 36-fold lower, 7.9 nM
- CC(NC(=O)c1nn(-c2ccc(Cl)cc2Cl)c(-c2ccc(Cl)cc2)c1Cn1cncn1)C(C)(C)C (stereo not given) — 34-fold lower, 8.44 nM
- O=C(NNC(=O)C1CCCCC1)c1nn(-c2ccc(Cl)cc2Cl)c(-c2ccc(Cl)cc2)c1Cn1cncn1 — 1.5-fold lower, 189 nM
- O=C(NN1CCCCC1)c1nn(-c2ccc(Cl)cc2Cl)c(-c2ccc(Br)cc2)c1Cn1cncn1 — 56-fold lower, 5.11 nM
- CC(C)(NC(=O)c1nn(-c2ccc(Cl)cc2Cl)c(-c2ccc(Cl)cc2)c1Cn1cncn1)c1ccccc1 — 39-fold lower, 7.4 nM
- CN1CCN(C(=O)c2nn(-c3ccc(Cl)cc3Cl)c(-c3ccc(Br)cc3)c2Cn2cncn2)CC1 — 4.7-fold higher, 1340 nM
- O=C(NCc1ccccn1)c1nn(-c2ccccc2Cl)c(-c2ccc(Br)cc2)c1Cn1cncn1 — 4.5-fold lower, 63.4 nM
- CCN1CCN(C(=O)c2nn(-c3ccccc3Cl)c(-c3ccc(Br)cc3)c2Cn2cncn2)CC1 — within 1.5-fold, 303 nM
- CC(NC(=O)c1nn(-c2ccccc2Cl)c(-c2ccc(Br)cc2)c1Cn1cncn1)C(C)(C)C (stereo not given) — 48-fold lower, 6 nM
- O=C(c1nn(-c2ccc(Cl)cc2Cl)c(-c2ccc(Br)cc2)c1Cn1cncn1)N1CCN(c2ncccn2)CC1 — 10-fold lower, 27.7 nM
- O=C(NC1(C(F)(F)F)CC1)c1nn(-c2ccccc2Cl)c(-c2ccc(Br)cc2)c1Cn1cncn1 — 31-fold lower, 9.15 nM
- CCNC1(C(N)=O)CCN(C(=O)c2nn(-c3ccc(Cl)cc3Cl)c(-c3ccc(Cl)cc3)c2Cn2cncn2)CC1 — 3.1-fold higher, 878 nM
- O=C(NC1CCCCCC1)c1nn(-c2ccccc2Cl)c(-c2ccc(Cl)cc2)c1Cn1cncn1 — 29-fold lower, 9.7 nM
- O=C(c1nn(-c2ccccc2Cl)c(-c2ccc(Cl)cc2)c1Cn1cncn1)N1CCN(c2ccccc2)CC1 — 25-fold lower, 11.5 nM
- CCC(C)(C)NC(=O)c1nn(-c2ccccc2Cl)c(-c2ccc(Cl)cc2)c1Cn1cncn1 — 24-fold lower, 11.9 nM
- O=C(NC1(c2ccccc2)CC1)c1nn(-c2ccc(Cl)cc2Cl)c(-c2ccc(Cl)cc2)c1Cn1cncn1 — 56-fold lower, 5.1 nM
- O=C(NCC1CCCCC1)c1nn(-c2ccc(Cl)cc2Cl)c(-c2ccc(Cl)cc2)c1Cn1cncn1 — 12-fold lower, 22.8 nM
- O=C(c1nn(-c2ccc(Cl)cc2Cl)c(-c2ccc(Cl)cc2)c1Cn1cncn1)N1CCN(c2cccc(Cl)c2Cl)CC1 — 52-fold lower, 5.5 nM
- CN1CCN(C(=O)c2nn(-c3ccccc3Cl)c(-c3ccc(Br)cc3)c2Cn2cncn2)CC1 — 3.2-fold higher, 901 nM
- CCCCC(CC)CNC(=O)c1nn(-c2ccc(Cl)cc2Cl)c(-c2ccc(Cl)cc2)c1Cn1cncn1 (stereo not given) — 14-fold lower, 20.2 nM
- O=C(c1nn(-c2ccc(Cl)cc2Cl)c(-c2ccc(Br)cc2)c1Cn1cncn1)N1CCN(c2ccccc2)CC1 — 23-fold lower, 12.5 nM
- O=C(NC1(c2ccc(Cl)cc2)CC1)c1nn(-c2ccccc2Cl)c(-c2ccc(Cl)cc2)c1Cn1cncn1 — 32-fold lower, 9.03 nM
- N#CC1(NC(=O)c2nn(-c3ccccc3Cl)c(-c3ccc(Br)cc3)c2Cn2cncn2)CC1 — 15-fold lower, 19.6 nM
- O=C(NC1(C(F)(F)F)CCC1)c1nn(-c2ccc(Cl)cc2Cl)c(-c2ccc(Br)cc2)c1Cn1cncn1 — 74-fold lower, 3.87 nM
- O=C(c1nn(-c2ccccc2Cl)c(-c2ccc(Br)cc2)c1Cn1cncn1)N1CCN(c2ccccc2)CC1 — 36-fold lower, 8.01 nM
- Cc1cccc(N2CCN(C(=O)c3nn(-c4ccccc4Cl)c(-c4ccc(Cl)cc4)c3Cn3cncn3)CC2)c1C — 47-fold lower, 6.09 nM
- CC(C)(C)NC(=O)c1nn(-c2ccc(Cl)cc2Cl)c(-c2ccc(Br)cc2)c1Cn1cncn1 — 98-fold lower, 2.9 nM
- O=C(c1nn(-c2ccccc2Cl)c(-c2ccc(Br)cc2)c1Cn1cncn1)N1CCN(c2ncccn2)CC1 — 13-fold lower, 22.3 nM
- O=C(NC1CCCCCC1)c1nn(-c2ccc(Cl)cc2Cl)c(-c2ccc(Br)cc2)c1Cn1cncn1 — 34-fold lower, 8.49 nM
- O=C(NC1(C(F)(F)F)CC1)c1nn(-c2ccc(Cl)cc2Cl)c(-c2ccc(Br)cc2)c1Cn1cncn1 — 86-fold lower, 3.31 nM
- O=C(NC1(c2ccccc2)CC1)c1nn(-c2ccc(Cl)cc2Cl)c(-c2ccc(Br)cc2)c1Cn1cncn1 — 36-fold lower, 7.86 nM
- O=C(NNC(=O)C1(C(F)(F)F)CC1)c1nn(-c2ccc(Cl)cc2Cl)c(-c2ccc(Cl)cc2)c1Cn1cncn1 — 2.3-fold lower, 126 nM
- O=C(N[C@H]1CCCC[C@@H]1O)c1nn(-c2ccc(Cl)cc2Cl)c(-c2ccc(Cl)cc2)c1Cn1cncn1 — 4.7-fold lower, 60.7 nM
- CCN1CCN(C(=O)c2nn(-c3ccccc3Cl)c(-c3ccc(Cl)cc3)c2Cn2cncn2)CC1 — 3.7-fold higher, 1050 nM
